High-throughput results deposited in PubChem BioAssay by Broad Institute.
Pf Dd2 growth – inhibitors of Plasmodium falciparum Dd2 growth; P. falciparum Dd2 growth, SYBR Green, 72 h; active compounds read low; activity change, % at 10 µM; hit rate 2.3% among 94,000; AID 1159554; in the data active means activity change below about -80%
T cruzi growth – blocks T. cruzi growth in NIH3T3 culture. T. cruzi beta-gal in NIH3T3, GalScreen luminescence, 90 h. inhibition, % at 8.34 µM. hit rate 5.9% among 77,000;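 active means mean inhibition above about 93%, with at least 55% of replicates each passing it, limit read from the data, passing the limit was not always enough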
IDH1 mut inh – blocks human IDH1 R132H reductase activity. inhibition, % at 10 µM. diaphorase/resazurin fluorescence, 60 min. O75874. hit rate 0.18% among 70,000; in the data active means inhibition above about 34%;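 further: 0% = DMSO and 100% = no enzyme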
KDM4C inh – KDM4C (human) demethylase inhibition. GST-KDM4C 2-372, H3K9me3 peptide, LANCE TR-FRET. hit rate 0.15% among 96,000. Q9H3R0. inhibition, % at 12.5 µM;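 active means mean replicate inhibition above about 25%, with at least 55% of replicates also reaching it, limit read from the data, passing the limit was not always enough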
Target sequence (Q9H3R0 2-372 limits assumed): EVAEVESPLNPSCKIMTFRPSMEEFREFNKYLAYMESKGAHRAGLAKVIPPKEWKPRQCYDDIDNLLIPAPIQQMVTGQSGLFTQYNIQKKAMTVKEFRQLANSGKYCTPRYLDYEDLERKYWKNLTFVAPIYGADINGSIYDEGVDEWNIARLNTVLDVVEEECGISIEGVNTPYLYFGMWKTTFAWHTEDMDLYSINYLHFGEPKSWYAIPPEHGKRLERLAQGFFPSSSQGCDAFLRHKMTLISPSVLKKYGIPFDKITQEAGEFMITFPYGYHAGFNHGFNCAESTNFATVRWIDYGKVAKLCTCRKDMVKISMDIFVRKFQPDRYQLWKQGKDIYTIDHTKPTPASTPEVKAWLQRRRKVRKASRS
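Test system: N-terminal GST-fused human GASC-1 (KDM4C) fragment, residues 2-372; quantity: GASC-1 enzyme at 10 nM final in reaction; dosing: single dose; schedule: 30 min demethylation and 1 h detection at room temperature; signal: LANCE TR-FRET, excitation 340 nm, emissions 618 and 671 nm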
* hit, by the source's call; ? = inconclusive; nt = no result given; ! = not confirmed by another sample. Sampled rows, rich in hits. Any-hit rate of the full collection: about 5.8%.

SMILES	Pf Dd2 growth	T cruzi growth	IDH1 mut inh	KDM4C inh
CO[C@@H]1CN(C)C(=O)c2ccc(NC(=O)C3CC3)cc2OC[C@@H](C)N(Cc2ccccc2)C[C@H]1C	-80*	31	0	0
Cc1cccc(-c2ccc([C@@H]3[C@H](CO)N4CCCCN(CCC(F)(F)F)C[C@@H]34)cc2)c1	-81*	84	nt	-1
C[C@H](CO)N1C[C@H](C)[C@H](CN(C)Cc2ccc(C(=O)Nc3ccccc3N)cc2)Oc2c(NS(=O)(=O)c3ccc(Cl)cc3)cccc2C1=O	-89*	nt	0	0
C=C1CCC2[C@](C)(CCC[C@]2(C)C(=O)O)[C@H]1CC/C(C)=C/C(=O)OC (stereo partly specified)	nt	nt	0	nt
COc1ccc2c3c(n(C)c2c1)[C@H](CO)N(CC1CC1)CC31CCN(C(=O)Nc2ccccc2)CC1	-65	nt	nt	-1
COc1cc(Cc2nnc(C(=O)NC(C)C)o2)cc(OC)c1OC	nt	nt	0	nt
COc1ccc(NC(=O)Nc2ccc3c(c2)[C@H]2C[C@H](CC(=O)NCc4ccc5c(c4)OCO5)O[C@@H](CO)[C@H]2O3)cc1	-6	37	0	-1
COc1ccc(NC(=O)N(C)C[C@H]2OCCCC[C@H](C)Oc3ccc(NC(=O)Nc4ccc(C(F)(F)F)cc4)cc3C(=O)N([C@H](C)CO)C[C@@H]2C)cc1	-4	?	1	0
C[C@@H]1CN([C@H](C)CO)C(=O)c2cccc(NC(=O)C3CCCCC3)c2O[C@H]1CN(C)Cc1ccc(C(=O)Nc2ccccc2N)cc1	-86*	76	nt	-4
C[C@H]1CN([C@@H](C)CO)C(=O)Cc2cc(NC(=O)Cc3ccccc3)ccc2O[C@@H]1CN(C)Cc1ccc(C(=O)Nc2ccccc2N)cc1	-88*	nt	nt	-1
COc1ccccc1CNC(=O)C[C@H]1C[C@H]2c3cc(NC(=O)Cc4ccncc4)ccc3O[C@H]2[C@@H](CO)O1	-82*	-27	0	-1
C[C@@H]1O[C@@H](O[C@H]2[C@H](O)[C@@H](O)[C@H](O[C@H]3[C@H](O[C@H]4CC[C@@]5(C)C(=CC[C@H]6C7C[C@@H]8O[C@]9(CC[C@@](C)(CO[C@@H]%10O[C@H](CO)[C@@H](O)[C@H](O)[C@H]%10O)O9)[C@H](C)C8[C@@]7(C)CCC65)C4)O[C@H](CO)[C@@H](O)[C@@H]3O)O[C@@H]2CO)[C@H](O)[C@H](O)[C@H]1O (stereo partly specified)	nt	nt	0	nt
C[C@@H]1CN([C@@H](C)CO)C(=O)c2cccc(NC(=O)CCCCCC(=O)Nc3ccccc3N)c2O[C@@H]1CN(C)Cc1ccc(C(F)(F)F)cc1	-92*	94	nt	-1
C=C(C(=O)O)C(O)CCC1(C)C2CC3C(C2)C31C (stereo unspecified)	nt	nt	2	nt
COc1ccc(-c2ccccc2[C@H]2[C@@H](C#N)N(C(=O)C3CCCC3)[C@@H]2CO)cc1	-98*	nt	nt	-1
CCCN(C)C[C@H]1Oc2ncc(C#Cc3ccc(F)cc3)cc2C(=O)N([C@@H](C)CO)C[C@H]1C	-86*	92	-1	-2
C[C@@H]1CN([C@H](C)CO)C(=O)c2cc(NC(=O)NC3CCCCC3)ccc2O[C@@H](C)CCCCO[C@@H]1CN(C)S(=O)(=O)c1cccs1	-84*	90	-1	-3
N#C[C@@H]1[C@H](c2ccc(-c3cccc(F)c3)cc2)[C@@H](CO)N1C(=O)NC1CCCC1	-87*	78	nt	-2
CO[C@H]1CN(C)C(=O)c2cc(NC(=O)c3cccc(F)c3)ccc2OC[C@@H](C)N(C(C)=O)C[C@@H]1C	nt	9	0	1
COC(=O)c1c(NC(=S)NCc2ccccn2)sc2c1CCC2	nt	nt	-1	nt
Cc1ccc(N(C(C)C(=O)Nc2ccccc2C(=O)N2CCCC2)S(C)(=O)=O)cc1 (stereo unspecified)	nt	nt	-1	nt
C[C@@H]1CCCCO[C@H](CN(C)C(=O)Nc2cccc3ccccc23)[C@@H](C)CN([C@@H](C)CO)C(=O)c2cc(NS(=O)(=O)c3ccccc3)ccc2O1	-88*	nt	1	0
O=C(c1ccc(F)cc1)N1CC(=O)N2[C@H](CO)[C@H](c3ccc(C#Cc4ccc(F)cc4)cc3)[C@H]2C1	-91*	nt	nt	1
CC(C)(C)[S@](=O)N1Cc2cc(C(=O)NCc3ccc4c(c3)OCO4)nc(-c3cccc(-c4cccnc4)c3)c2[C@@H]1CCO	-56	95	-1	1
CCN(CC)C(=O)c1cc(-c2ccc(Cl)c(Cl)c2)on1	nt	nt	0	nt
SMILES	Pf Dd2 growth	T cruzi growth	IDH1 mut inh	KDM4C inh
COc1c(O)ccc(C(c2cn(C)c3ccccc23)c2cn(C)c3ccccc23)c1[N+](=O)[O-]	nt	nt	0	nt
Cc1cc(I)ccc1NC(=O)Cn1ccc([N+](=O)[O-])n1	nt	nt	1	nt
C[C@@H]1CCCCO[C@H](CN(C)C(=O)NC2CCCCC2)[C@@H](C)CN([C@@H](C)CO)C(=O)c2cc(NC(=O)Nc3ccc(C(F)(F)F)cc3)ccc2O1	-83*	87	-2	-1
CCCNC(=O)N1[C@H](C#N)[C@H](c2ccc(C#Cc3ccc(F)cc3)cc2)[C@H]1CO	-86*	93	nt	0
COc1ccc2c3c([nH]c2c1)[C@H](CO)N(S(=O)(=O)c1cn(C)cn1)CC31CCN(CC2CCCCC2)CC1	-85*	nt	nt	-1
Cc1cc(N(CC(=O)Nc2ccc3c(c2)OCCO3)S(C)(=O)=O)ccc1Br	nt	nt	0	nt
COc1ccc(CN2CC3(CCN(C(=O)c4ccccc4)CC3)c3c([nH]c4cc(OC)ccc34)[C@@H]2CO)cc1	-88*	nt	nt	-1
C[C@H]1CN([C@@H](C)CO)C(=O)CCCn2cc(nn2)CO[C@@H]1CN(C)C(=O)Nc1ccc(N2CCCCC2)cc1	-89*!	-18	-11	0
CC1=C(CC/C(C)=C/C(=O)O)[C@@]2(C)CCCC(C)(C)C2CC1 (stereo partly specified)	nt	nt	1	nt
COc1ccc(NC(=O)N(C)C[C@H]2OCCCC[C@@H](C)Oc3ccc(NC(=O)Nc4ccc(C(F)(F)F)cc4)cc3C(=O)N([C@H](C)CO)C[C@H]2C)cc1	-83*	116*	nt	1
C[C@H]1CN([C@@H](C)CO)C(=O)c2cccc(NC(=O)Nc3cccc4ccccc34)c2O[C@H]1CN(C)C(=O)NC1CCCCC1	-85*	53	-1	-4
C[C@@H]1CCCCO[C@H](CN(C)Cc2ccc3c(c2)OCO3)[C@@H](C)CN([C@@H](C)CO)C(=O)c2cc(NC(=O)NC3CCCCC3)ccc2O1	nt	94	1	1
CCOC(=O)c1c(C)sc2c(C)c(C)[nH]c12	nt	nt	-4	nt
O=C(O)CC(Cc1ccc(Cl)cc1)C(=O)Nc1ccccc1I (stereo unspecified)	nt	nt	0	nt
COc1ccc(S(=O)(=O)NCc2ccco2)cc1[N+](=O)[O-]	nt	nt	0	nt
